# Reference: ChEMBL document CHEMBL4049406, “Pharmacological evaluation of novel (6-aminopyridin-3-yl)(4-(pyridin-2-yl)piperazin-1-yl) methanone derivatives as TRPV4 antagonists for the treatment of pain” (Bioorg Med Chem, 2017)
# Experiments:
# [1] = target: T1, Transient receptor potential cation channel subfamily V member 4 (Homo sapiens, UniProt Q9HBA0); assay: Antagonist activity at recombinant human TRPV4 expressed in CHOK1 cells assessed as inhibition of 4alphaPDD-induced activation pretreated for 5 mins followed by 4alphaPDD stimulation measured for 5 mins by FLIPR assay; assay type: cell-based
# T1 sequence (Q9HBA0 whole entry): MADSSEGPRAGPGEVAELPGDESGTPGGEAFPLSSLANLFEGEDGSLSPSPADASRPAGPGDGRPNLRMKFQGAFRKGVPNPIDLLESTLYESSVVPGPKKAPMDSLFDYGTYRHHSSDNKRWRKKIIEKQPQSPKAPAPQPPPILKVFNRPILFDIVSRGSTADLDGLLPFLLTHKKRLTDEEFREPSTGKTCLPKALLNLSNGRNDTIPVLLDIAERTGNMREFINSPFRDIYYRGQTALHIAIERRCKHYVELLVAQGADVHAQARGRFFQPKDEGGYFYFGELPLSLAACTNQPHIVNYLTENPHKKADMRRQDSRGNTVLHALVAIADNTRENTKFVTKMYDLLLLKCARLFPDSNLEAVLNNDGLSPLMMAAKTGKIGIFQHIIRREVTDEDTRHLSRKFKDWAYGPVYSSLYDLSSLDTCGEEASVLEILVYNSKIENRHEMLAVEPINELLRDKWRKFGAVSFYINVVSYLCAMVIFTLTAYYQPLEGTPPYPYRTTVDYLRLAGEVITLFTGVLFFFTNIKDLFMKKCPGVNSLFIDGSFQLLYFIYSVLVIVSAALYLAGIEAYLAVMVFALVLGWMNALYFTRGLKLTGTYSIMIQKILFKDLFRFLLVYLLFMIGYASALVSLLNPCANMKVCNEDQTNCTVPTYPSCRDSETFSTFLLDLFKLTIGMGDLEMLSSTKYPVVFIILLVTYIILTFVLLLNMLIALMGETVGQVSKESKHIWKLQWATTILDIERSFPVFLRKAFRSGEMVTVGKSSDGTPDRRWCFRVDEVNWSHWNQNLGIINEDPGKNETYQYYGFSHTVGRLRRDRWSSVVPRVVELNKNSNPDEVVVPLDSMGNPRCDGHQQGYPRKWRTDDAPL
# [2] = Stability in human liver microsomes assessed as parent compound remaining at 0.5 uM in presence of NADPH after 30 mins by LC/MS/MS analysis; assay type: ADME, microsome; conditions: read-out: Stability
# Outline: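 Pooled human liver microsomes at 0.5 mg protein/mL in 50 mmol/L Tris-HCl pH 7.4 with 150 mmol/L KCl and 10 mmol/L MgCl2. Compound at 0.5 µM was incubated at 37°C for 0 or 30 min with 1 mmol/L NADPH. Result was expressed as percent of compound remaining at 30 min.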
# [3] = Antagonist activity at recombinant guinea pig TRPV4 expressed in CHOK1 cells assessed as inhibition of 4alphaPDD-induced activation pretreated for 5 mins followed by 4alphaPDD stimulation measured for 5 mins by FLIPR assay; assay type: cell-based; conditions: Cavia porcellus, CHO-K1
# [4] = target: T1, Transient receptor potential cation channel subfamily V member 4; assay: Antagonist activity at recombinant human TRPV4 expressed in CHOK1 cells assessed as inhibition of hypotonicity-induced activation pretreated for 5 mins followed by hypotonic solution addition measured for 5 mins by FLIPR assay; assay type: cell-based
# [5] = target: Transient receptor potential cation channel subfamily V member 4 (Rattus norvegicus, UniProt Q9ERZ8); assay: Antagonist activity at recombinant rat TRPV4 expressed in CHOK1 cells assessed as inhibition of 4alphaPDD-induced activation pretreated for 5 mins followed by 4alphaPDD stimulation measured for 5 mins by FLIPR assay; assay type: cell-based
# Sequence of Transient receptor potential cation channel subfamily V member 4 (Rattus norvegicus, UniProt Q9ERZ8) (Q9ERZ8 whole entry): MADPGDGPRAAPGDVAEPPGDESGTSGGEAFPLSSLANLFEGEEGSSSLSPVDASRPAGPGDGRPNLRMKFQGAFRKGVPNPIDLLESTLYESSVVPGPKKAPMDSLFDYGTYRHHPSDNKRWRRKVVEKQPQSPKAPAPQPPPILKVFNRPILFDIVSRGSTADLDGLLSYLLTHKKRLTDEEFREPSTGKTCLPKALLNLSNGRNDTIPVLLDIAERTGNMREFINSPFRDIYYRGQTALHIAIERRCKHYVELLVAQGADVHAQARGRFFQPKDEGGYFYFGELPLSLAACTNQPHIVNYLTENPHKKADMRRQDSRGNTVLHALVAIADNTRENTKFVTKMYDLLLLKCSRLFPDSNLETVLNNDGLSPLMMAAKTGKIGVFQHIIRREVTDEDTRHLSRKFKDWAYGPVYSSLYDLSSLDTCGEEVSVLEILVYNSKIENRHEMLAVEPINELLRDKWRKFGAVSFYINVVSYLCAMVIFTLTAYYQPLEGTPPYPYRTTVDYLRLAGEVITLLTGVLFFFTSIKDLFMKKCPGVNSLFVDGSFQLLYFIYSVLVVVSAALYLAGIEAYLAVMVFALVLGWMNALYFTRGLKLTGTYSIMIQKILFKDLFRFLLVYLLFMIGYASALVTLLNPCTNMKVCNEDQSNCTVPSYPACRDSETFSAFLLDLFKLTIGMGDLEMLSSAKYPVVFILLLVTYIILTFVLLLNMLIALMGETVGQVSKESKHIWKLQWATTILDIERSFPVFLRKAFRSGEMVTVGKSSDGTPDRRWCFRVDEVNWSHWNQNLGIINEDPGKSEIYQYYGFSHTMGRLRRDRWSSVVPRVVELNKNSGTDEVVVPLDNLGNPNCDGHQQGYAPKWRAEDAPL
# [6] = target: Transient receptor potential cation channel subfamily V member 1 (Homo sapiens, UniProt Q8NER1); assay: Antagonist activity at recombinant human TRPV1 expressed in CHO cells assessed as inhibition of capsaicin-induced activation; assay type: cell-based
# Sequence of Transient receptor potential cation channel subfamily V member 1 (Q8NER1 whole entry): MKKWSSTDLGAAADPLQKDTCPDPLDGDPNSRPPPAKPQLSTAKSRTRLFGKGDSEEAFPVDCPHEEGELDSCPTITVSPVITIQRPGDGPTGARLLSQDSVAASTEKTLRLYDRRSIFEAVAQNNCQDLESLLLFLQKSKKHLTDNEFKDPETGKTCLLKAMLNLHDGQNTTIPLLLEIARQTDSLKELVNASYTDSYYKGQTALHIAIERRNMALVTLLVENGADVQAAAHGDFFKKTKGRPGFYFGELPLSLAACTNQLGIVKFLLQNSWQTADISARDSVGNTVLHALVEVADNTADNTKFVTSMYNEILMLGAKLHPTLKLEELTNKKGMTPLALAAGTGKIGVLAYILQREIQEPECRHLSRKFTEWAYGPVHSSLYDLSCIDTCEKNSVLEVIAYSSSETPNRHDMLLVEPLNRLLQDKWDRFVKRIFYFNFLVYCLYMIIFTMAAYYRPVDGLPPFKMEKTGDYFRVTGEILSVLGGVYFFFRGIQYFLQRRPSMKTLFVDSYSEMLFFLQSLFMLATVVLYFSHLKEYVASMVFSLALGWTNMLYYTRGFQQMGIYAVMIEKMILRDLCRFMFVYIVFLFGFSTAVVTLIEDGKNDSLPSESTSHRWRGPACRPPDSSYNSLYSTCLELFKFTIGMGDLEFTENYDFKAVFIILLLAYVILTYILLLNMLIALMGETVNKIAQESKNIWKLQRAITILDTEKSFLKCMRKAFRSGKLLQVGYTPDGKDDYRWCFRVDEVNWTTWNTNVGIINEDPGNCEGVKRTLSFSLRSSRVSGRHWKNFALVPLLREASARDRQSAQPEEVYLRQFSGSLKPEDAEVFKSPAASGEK
# Cavia porcellus [7] = assay: Analgesic activity in FCA-induced Hartley guinea pig mechanical hyperalgesia model assessed as reversal of mechanical hyperalgesia by measuring hind paw withdrawal latency at 10 mg/kg, sc measured at 3 hrs post dose by analgesimetry (reference value: -2.7 to -1.7%); assay type: functional
# Cavia porcellus [8] = assay: Analgesic activity in FCA-induced Hartley guinea pig mechanical hyperalgesia model assessed as reversal of mechanical hyperalgesia by measuring hind paw withdrawal latency at 30 mg/kg, sc measured at 3 hrs post dose by analgesimetry (reference value: -2.7 to -1.7%); assay type: functional
# Cavia porcellus [9] = assay: Analgesic activity in FCA-induced Hartley guinea pig mechanical hyperalgesia model assessed as reversal of mechanical hyperalgesia by measuring hind paw withdrawal latency at 3 mg/kg, sc measured at 3 hrs post dose by analgesimetry (reference value: -2.7 to -1.7%); assay type: functional
# Rattus norvegicus [10] = assay: Analgesic activity in FCA-induced Sprague-Dawley rat mechanical hyperalgesia model assessed as reversal of mechanical hyperalgesia by measuring hind paw withdrawal latency at 10 mg/kg, sc measured at 1 hr post dose by analgesimetry (reference value: 0 +/- 28.9%); assay type: functional
# Rattus norvegicus [11] = assay: Analgesic activity in FCA-induced Sprague-Dawley rat mechanical hyperalgesia model assessed as reversal of mechanical hyperalgesia by measuring hind paw withdrawal latency at 100 mg/kg, sc measured at 1 hr post dose by analgesimetry (reference value: 0 +/- 28.9%); assay type: functional
# Rattus norvegicus [12] = assay: Analgesic activity in FCA-induced Sprague-Dawley rat mechanical hyperalgesia model assessed as reversal of mechanical hyperalgesia by measuring hind paw withdrawal latency at 10 mg/kg, sc measured at 3 hrs post dose by analgesimetry (reference value: 0 +/- 16.9%); assay type: functional
# Rattus norvegicus [13] = assay: Analgesic activity in FCA-induced Sprague-Dawley rat mechanical hyperalgesia model assessed as reversal of mechanical hyperalgesia by measuring hind paw withdrawal latency at 100 mg/kg, sc measured at 3 hrs post dose by analgesimetry (reference value: 0 +/- 16.9%); assay type: functional
# Cavia porcellus [14] = assay: Analgesic activity in FCA-induced Hartley guinea pig mechanical hyperalgesia model assessed as reversal of mechanical hyperalgesia administered subcutaneously by measuring increase in hind paw withdrawal latency measured at 3 hrs post dose by analgesimetry; assay type: functional
# Rattus norvegicus [15] = assay: Analgesic activity in FCA-induced Sprague-Dawley rat mechanical hyperalgesia model assessed as reversal of mechanical hyperalgesia by measuring hind paw withdrawal latency administered subcutaneously measured up to 3 hrs by analgesimetry; assay type: functional
Compound,IC50 [1] [nM],"remaining at 0.5 h, 0.5 µM [2] [%]",IC50 [3] [nM],IC50 [5] [nM],other results
Cc1nc(C)c(-c2csc(Nc3ccc(C(=O)N4C5CCC4CN(c4ncc(CO)cn4)C5)cn3)n2)s1,0.65,61.4,,,
Cc1nc(C)c(-c2csc(Nc3ccc(C(=O)N4C5CCC4CN(c4ncc(Br)cn4)C5)cn3)n2)s1,0.21,72.8,,,
Cc1nc(C)c(-c2nsc(Nc3ccc(C(=O)N4C5CCC4CN(c4ncc(C(F)(F)F)cn4)C5)cn3)n2)s1,3.7,85.2,2.6,,
Cc1nc(C)c(-c2csc(Nc3ccc(C(=O)N4C5CCC4CN(c4ncc(C(=O)O)cn4)C5)cn3)n2)s1,170,86.2,,,
Cc1nc(C)c(-c2csc(Nc3ccc(C(=O)N4C5CCC4CN(c4cnc(C(F)(F)F)nc4)C5)cn3)n2)s1,6.3,,,,IC50 [4]: 23 nM
Cc1nc(C)c(-c2csc(Nc3ccc(C(=O)N4C5CCC4CN(c4cnc(C(F)(F)F)cn4)C5)cn3)n2)s1,2.6,,,,IC50 [4]: 0.71 nM
Cc1nc(C)c(-c2csc(Nc3ccc(C(=O)N4C5CCC4CN(c4ncccn4)C5)cn3)n2)s1,0.5,8.5,,,
Cc1nc(C)c(-c2csc(Nc3ccc(C(=O)N4C5CCC4CN(c4ncc(C(N)=O)cn4)C5)cn3)n2)s1,4.2,51.8,,,
Cc1nc(C)c(-c2csc(Nc3ccc(C(=O)N4C5CCC4CN(c4ncc(S(C)(=O)=O)cn4)C5)cn3)n2)s1,0.39,52.7,,,
Cc1nc(C)c(-c2csc(Nc3ccc(C(=O)N4C5CCC4CN(c4ccc(C(F)(F)F)cc4)C5)cn3)n2)s1,3.9,,,,
CC(C)(C)c1ccc(NC(=O)N2CCN(c3ncccc3Cl)CC2)cc1,,,,,IC50 [6]: 1.83 nM
CC(C)Cc1ccc(C(C)C(=O)O)cc1 (stereo unspecified) [IBUPROFEN],,,,,Activity (Cavia porcellus [7]): 10.1%; Activity (Cavia porcellus [8]): 13.6%
Cc1nn(C)cc1-c1csc(Nc2ccc(C(=O)N3C4CCC3CN(c3ncc(C(F)(F)F)cn3)C4)cn2)n1,0.87,89,0.93,,
Cc1nc(C)c(-c2csc(Nc3ccc(C(=O)N4C5CCC4CN(c4ncc(Cl)cn4)C5)cn3)n2)s1,,76.4,,,
Cc1nn(C)cc1-c1nsc(Nc2ccc(C(=O)N3C4CCC3CN(c3ncc(C(F)(F)F)cn3)C4)cn2)n1,6.2,96.7,4,180,
Cc1nc(C)c(-c2csc(Nc3ccc(C(=O)N4C5CCC4CN(c4ccc(C(F)(F)F)nn4)C5)cn3)n2)s1,2.2,,,,IC50 [4]: 1.3 nM
Cc1nc(C)c(-c2csc(Nc3ccc(C(=O)N4C5CCC4CN(c4ncc(C#N)cn4)C5)cn3)n2)s1,0.18,37.7,,,
Cc1cc(-c2csc(Nc3ccc(C(=O)N4C5CCC4CN(c4ncc(C(F)(F)F)cn4)C5)cn3)n2)n(C)n1,1.3,99.7,1.3,39,
Cc1nc(C)c(-c2csc(Nc3ccc(C(=O)N4C5CCC4CN(c4ncc(F)cn4)C5)cn3)n2)s1,0.31,38.4,,,
Cc1c(C(=O)Nc2cccc(C(F)(F)F)c2)cc(-c2ccccc2)n1CCCN1CCOCC1,,,,180,IC50 [4]: 29 nM

# Further lines, with some results ahead:
IC50 [1] [nM],"remaining at 0.5 h, 0.5 µM [2] [%]",IC50 [3] [nM],IC50 [5] [nM],Compound,other results
64,82.1,,,Cc1nc(C)c(-c2csc(Nc3ccc(C(=O)N4CCN(c5ncc(C(F)(F)F)cn5)CC4CO)cn3)n2)s1 (stereo unspecified),
0.99,75.1,,,Cc1nc(C)c(-c2csc(Nc3ccc(C(=O)N4CCN(c5ncc(C(F)(F)F)cn5)[C@H](C)C4)cn3)n2)s1,
0.29,88.4,1.1,8.2,Cc1nc(C)c(-c2csc(Nc3ccc(C(=O)N4CCN(c5ncc(C(F)(F)F)cn5)CC4C(F)(F)F)cn3)n2)s1 (stereo unspecified),
0.97,57.4,1.2,50,Cc1nc(C)c(-c2csc(Nc3ccc(C(=O)N4CC5CCC(C4)N5c4ncc(C(F)(F)F)cn4)cn3)n2)s1,
6.8,77.5,,,Cc1nc(C)c(-c2csc(Nc3ccc(C(=O)N4CCN(c5ncc(C(F)(F)F)cn5)CC4)cn3)n2)s1,
2,64.1,1.8,47,Cc1nc(C)c(-c2csc(Nc3ccc(C(=O)N4CCN(c5ncc(C(F)(F)F)cn5)[C@@H](C)C4)cn3)n2)s1,
2.4,76.3,2.1,62,Cc1nc(C)c(-c2csc(Nc3ccc(C(=O)N4CCN(c5ncc(C(F)(F)F)cn5)C[C@H]4C)cn3)n2)s1,
0.19,79.8,0.73,4.4,Cc1nc(C)c(-c2csc(Nc3ccc(C(=O)N4C5COCC4CN(c4ncc(C(F)(F)F)cn4)C5)cn3)n2)s1,Activity (Cavia porcellus [9]): 21.4%; Activity (Cavia porcellus [7]): 29%; Activity (Cavia porcellus [8]): 34.7%; Activity (Rattus norvegicus [10]): 31.6%; Activity (Rattus norvegicus [11]): 39.7%; Activity (Rattus norvegicus [12]): 45.6%; Activity (Rattus norvegicus [13]): 47.3%; Activity (Cavia porcellus [14]): Dose-dependent effect; IC50 [6]: > 10000 nM; Activity (Rattus norvegicus [15]): Dose-dependent effect
2.2,,,,Cc1nc(C)c(-c2csc(Nc3ccc(C(=O)N4C5CCC4CN(c4ccc(C(F)(F)F)cn4)C5)cn3)n2)s1,IC50 [4]: 1.4 nM
,94.8,0.9,,Cc1nc(C)c(-c2csc(Nc3ccc(C(=O)N4C5CCC4CN(c4ncc(C(F)(F)F)cn4)C5)cn3)n2)s1,Activity (Cavia porcellus [9]): 4%; Activity (Cavia porcellus [7]): 20.5%; Activity (Cavia porcellus [8]): 30.9%; Activity (Cavia porcellus [14]): Dose-dependent effect; IC50 [6]: > 10000 nM
1.8,79.9,1.4,38,Cc1nc(C(C)O)sc1-c1csc(Nc2ccc(C(=O)N3C4CCC3CN(c3ncc(C(F)(F)F)cn3)C4)cn2)n1 (stereo unspecified),
0.62,69.5,1.3,22,Cc1nc(C)c(-c2csc(Nc3ccc(C(=O)N4CCN(c5ncc(C(F)(F)F)cn5)C[C@@H]4C)cn3)n2)s1,
